Each block holds one molecule with its values, some of them ahead of it.
Key:
[1] = Inhibition of peptidylglutamyl-peptide hydrolyzing-like activity of 20S proteasome in lymphoblastoid cells after 30 mins; format: cell-based, Homo sapiens
In short: (§1)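 Proteasome partially purified from lymphoblastoid cell lines, then affinity-purified (anti-α-subunit mAb) and dialyzed against 25 mM Tris-HCl pH 7.5; protein by BCA. Enzyme untreated or pretreated with 0.001–10 test compound, then incubated with subsite-specific fluorogenic substrate 30 min at 37 °C in activity buffer; fluorescence ex 360/em 465 nm. IC50 from fit of percent control vs concentration, Y=100/(1+(X/IC50))^A.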

[2] = Inhibition of trypsin-like activity of 20S proteasome in lymphoblastoid cells after 30 mins; format: cell-based, Homo sapiens; in short: as §1
[3] = Inhibition of chymotrypsin-like activity of 20S proteasome in lymphoblastoid cells after 30 mins; format: cell-based, Homo sapiens; in short: as §1
[4] = species on record: Homo sapiens; test: Stability in human plasma after 6 hrs

SMILES: CCOC(=O)/C=C/[C@H](CCC(N)=O)NC(=O)[C@H](CC(C)C)NC(=O)[C@H](CC(C)C)NC(=O)c1cccc(O)c1C
IC50 [1]: > 10 µM
IC50 [2]: 0.145 µM
IC50 [3]: 8.41 µM
half-life [4]: > 6 h

SMILES: CCOC(=O)/C=C/[C@H](CC(C)C)NC(=O)[C@@H]1Cc2ccccc2CN1C(=O)[C@H](CC(C)C)NC(=O)c1cccc(O)c1C
IC50 [1]: > 10 µM
IC50 [2]: > 10 µM
IC50 [3]: > 10 µM
half-life [4]: > 6 h

SMILES: CCOC(=O)/C=C/[C@H](CCC(N)=O)NC(=O)[C@H](CC(C)C)NC(=O)[C@@H]1Cc2ccccc2CN1C(=O)c1cccc(O)c1C
IC50 [1]: > 10 µM
IC50 [2]: 0.435 µM
IC50 [3]: > 10 µM
half-life [4]: > 6 h

SMILES: CCOC(=O)/C=C/[C@H](CCC(N)=O)NC(=O)[C@H](CO)NC(=O)[C@@H]1Cc2ccccc2CN1C(=O)c1cccc(O)c1C
IC50 [1]: > 10 µM
IC50 [2]: 0.349 µM
IC50 [3]: > 10 µM
half-life [4]: > 6 h

SMILES: CCOC(=O)/C=C/[C@H](CC(C)C)NC(=O)[C@H](CO)NC(=O)[C@@H]1Cc2ccccc2CN1C(=O)c1cccc(O)c1C
IC50 [1]: > 10 µM
IC50 [2]: 0.098 µM
IC50 [3]: 7.36 µM
half-life [4]: > 6 h

SMILES: CCOC(=O)/C=C/[C@H](CC(C)C)NC(=O)[C@H](CO)NC(=O)[C@@H](NC(=O)c1cccc(O)c1C)C(C)C
IC50 [1]: > 10 µM
IC50 [2]: 0.033 µM
IC50 [3]: > 10 µM
half-life [4]: > 6 h

Results, then the molecule that gave them:

IC50 [1]: > 10 µM
IC50 [2]: 5.89 µM
IC50 [3]: > 10 µM
half-life [4]: > 6 h
SMILES: CCOC(=O)/C=C/[C@H](CCC(N)=O)NC(=O)[C@@H]1Cc2ccccc2CN1C(=O)[C@H](CC(C)C)NC(=O)c1cccc(O)c1C

IC50 [1]: > 10 µM
IC50 [2]: 2.34 µM
IC50 [3]: > 10 µM
half-life [4]: > 6 h
SMILES: CCOC(=O)/C=C/[C@H](CCC(N)=O)NC(=O)[C@@H]1Cc2ccccc2CN1C(=O)[C@@H](NC(=O)c1cccc(O)c1C)C(C)C

IC50 [1]: > 10 µM
IC50 [2]: 8.51 µM
IC50 [3]: > 10 µM
half-life [4]: > 6 h
SMILES: CCOC(=O)/C=C/[C@H](CC(C)C)NC(=O)[C@@H]1Cc2ccccc2CN1C(=O)[C@@H](NC(=O)c1cccc(O)c1C)C(C)C

IC50 [1]: > 10 µM
IC50 [2]: 0.157 µM
IC50 [3]: 6.89 µM
half-life [4]: > 6 h
SMILES: CCOC(=O)/C=C/[C@H](CC(C)C)NC(=O)[C@H](CC(C)C)NC(=O)[C@@H]1Cc2ccccc2CN1C(=O)c1cccc(O)c1C

IC50 [1]: > 10 µM
IC50 [2]: 0.056 µM
IC50 [3]: > 10 µM
half-life [4]: > 6 h
SMILES: CCOC(=O)/C=C/[C@H](CCC(N)=O)NC(=O)[C@H](CO)NC(=O)[C@@H](NC(=O)c1cccc(O)c1C)C(C)C
